What was measured:
Type in all cases: in vivo, Wistar rats
[1] = Pharmacokinetics of oral DAS in rats with or without SA pretreatment; settings: for k el: Kel; for MRT inf: MRT 0-inf_obs
Pgp/MDR1 = experiment: Hepatic and intestinal Pgp/MDR1 protein expression
Summary of the method: (§1)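 Wistar rats (n = 6/group), fasted overnight and dosed by intragastric gavage: saline for 7 days; saline for 6 days, then the drug at 25 mg/kg p.o. on day 7; the drug on day 7 given 2 h after test compound at 40 mg/kg; or test compound at 40 mg/kg for 7 days. Liver and intestine protein (BCA) was run on 10% SDS-PAGE and blotted to PVDF. Primary antibodies with β-actin overnight at 4 °C, secondary 2 h, chemiluminescence, densitometry. Mean ± SD, one-way ANOVA.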

CYP3A2 = experiment: Hepatic and intestinal CYP3A2 protein expression
Summary of the method: as §1

BCRP/ABCG2 = experiment: Hepatic and intestinal BCRP/ABCG2 protein expression
Summary of the method: as §1

[2] = Wistar, rat, plasma, po, 25 mg/kg, rats, DAS 25 mg/kg p.o. after SA 40 mg/kg p.o. pretreatment for seven days, Mean ± SD
[3] = Wistar, rat, plasma, po, 25 mg/kg, rats, DAS 25 mg/kg p.o. single dose, alone, Mean ± SD
[4] = decrease, SA 40 mg/kg + DAS 25 mg/kg vs DAS alone, rats
[5] = increase, SA 40 mg/kg + DAS 25 mg/kg vs DAS alone, rats
[6] = rats, DAS 25 mg/kg p.o. after SA 40 mg/kg p.o. pretreatment for seven days, Mean ± SD
[7] = rats, DAS 25 mg/kg p.o. single dose, alone, Mean ± SD
[8] = intestine, SA 40 mg/kg alone vs normal rats
[9] = intestine, SA-pretreated rats + DAS vs DAS alone
[10] = liver, SA 40 mg/kg alone vs normal rats
[11] = liver, SA-pretreated rats + DAS vs DAS alone

Cc1nc(Nc2ncc(C(=O)Nc3c(C)cccc3Cl)s2)cc(N2CCN(CCO)CC2)n1 [DAS, Dasatinib]
half-life ([1]; Wistar, rat, plasma, po, 25 mg/kg): 335 ± 12 min
AUC(0-t) [1, 2]: 2210 ± 96.3 ng·h/mL
AUC(0-t) [1, 3]: 1720 ± 70.6 ng·h/mL
Cmax [1, 2]: 419 ± 18.8 ng/mL
Cmax [1, 3]: 259 ± 9.71 ng/mL
k el [1, 2]: 3.33e-05 s⁻¹
k el [1, 3]: 4.44e-05 s⁻¹
MRT inf [1, 2]: 8.2 ± 0.25 h
MRT inf [1, 3]: 7.31 ± 0.17 h
% Change in Cl [1, 4]: 26.97%
% Change in Kel [1, 4]: 22.33%
% Change in Vd [1, 4]: 5.96%
% Change in AUC 0-t [1, 5]: 28.98%
% Change in AUMC 0-∞ [1, 5]: 53.63%
% Change in Cmax [1, 5]: 62.02%
% Change in MRT 0-inf_obs [1, 5]: 12.08%
% Change in T1/2 [1, 5]: 28.82%
% Change in Tmax [1, 5]: 100%
AUMC 0-∞ [1, 6]: 23569.00 ± 1418.58 ng/mL*h^2
Cl [1, 6]: 0.009 ± 0.00 (mg/kg)/(ng/mL)/h
Tmax [1, 6]: 2.00 ± 0.00 h
Vd [1, 6]: 0.070 ± 0.004 (mg/kg)/(ng/mL)
AUMC 0-∞ [1, 7]: 15341.83 ± 607.98 ng/mL*h^2
Cl [1, 7]: 0.012 ± 0.001 (mg/kg)/(ng/mL)/h
T1/2 [1, 7]: 4.34 ± 0.11 h
Vd [1, 7]: 0.075 ± 0.003 (mg/kg)/(ng/mL)
induction of intestinal Pgp/MDR1 protein expression (Pgp/MDR1; intestine, DAS administration vs normal rats): 76.42%
induction of hepatic Pgp/MDR1 protein expression (Pgp/MDR1; liver, DAS administration vs normal rats): 72.30%
increase of intestinal CYP3A2 protein expression (CYP3A2; intestine, DAS administered rats (25 mg/kg p.o.) vs normal rats): 92.97%
increase of hepatic CYP3A2 protein expression (CYP3A2; liver, DAS administered rats (25 mg/kg p.o.) vs normal rats): 92.03%
induction of intestinal BCPR/ABCG2 protein expression (BCRP/ABCG2; intestine, DAS per-oral administration vs normal rats): 73.55%
induction of hepatic BCPR/ABCG2 protein expression (BCRP/ABCG2; liver, DAS per-oral administration vs normal rats): 75.09%

COc1cc(/C=C/C(=O)O)cc(OC)c1O [SA, Sinapic acid]
inhibition of intestinal Pgp/MDR1 protein expression (Pgp/MDR1; [8]): 76.93%
inhibition of intestinal Pgp/MDR1 protein expression (Pgp/MDR1; [9]): 47.43%
inhibition of hepatic Pgp/MDR1 protein expression (Pgp/MDR1; [10]): 84.93%
inhibition of hepatic Pgp/MDR1 protein expression (Pgp/MDR1; [11]): 44.06%
inhibition of intestinal CYP3A2 protein expression (CYP3A2; [8]): 89.47%
inhibition of hepatic CYP3A2 protein expression (CYP3A2; [10]): 88.91%
inhibition of hepatic CYP3A2 protein expression (CYP3A2; liver, SA 40 mg/kg pretreatment for seven days + DAS vs DAS administered rats): 57.11%
inhibition of intestinal BCPR/ABCG2 protein (BCRP/ABCG2; [9]): 50.48%
inhibition of hepatic BCPR/ABCG2 protein (BCRP/ABCG2; [11]): 51.44%

— PMC10582055 (Saudi Pharmaceutical Journal : SPJ, 2023)
